Assays:
[1] = Inhibition of porcine pancreatic alpha-amylase using starch as substrate preincubated for 10 min followed by substrate addition and measured after 20 min by absorbance based analysis; design: species or system Sus scrofa
Method in brief: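 Porcine α-amylase (1 U mL⁻¹) pre-incubated with compound 10 min at 25 °C in phosphate buffer pH 6.8. 1% starch added, then 15 min at 37.5 ± 2 °C. Quenched with DNS reagent, heated 70 °C 20 min, diluted with buffer, A540 read, in triplicate. Final concentrations 100–1 μM from DMSO dilutions; IC50 from a linear fit of % inhibition at y = 50.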

PANC-1 [2] = assay: Cytotoxicity against human PANC-1 cells assessed as inhibition of cell viability at upto 100 uM incubated for 24 hrs by MTT assay; format: toxicity, cell-based; conditions: panc-1, 24 h
Method in brief: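 PANC-1 cells seeded at 9 × 10³ per well, triplicate, 24 h at 37 °C, 5% CO₂. Treated with 5, 10, 20, 40, 60, 80 and 100 μM for another day. MTT (5 mg mL⁻¹ stock) 3 h at 37 °C, plates centrifuged, formazan dissolved in DMSO 30 min dark, A570. Viability compared by one-way ANOVA with Tukey test.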

PANC-1 [3] = assay: Antioxidant activity in human PANC-1 cells assessed as decrease in high glucose induced ROS production by measuring minimum fractional index at 5 uM incubated for 24 hrs by DCFDA-staining based flow cytometry analysis; format: functional
Method in brief: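 PANC-1 cells (1 × 10⁵/well) grown 24 h at 37 °C, 5% CO₂, then pre-treated 1 h with 5 μM compound. Exposed to glucose (stated 10 μM) for 23 h. Stained with 10 μM DCFH-DA for 30 min at 37 °C, rinsed, and ROS read by flow cytometry as DCFDA/FITC mean fluorescence intensity.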

[4] = target: alpha-glucosidase (Saccharomyces cerevisiae); assay: Inhibition of Saccharomyces cerevisiae alpha-glucosidase using 4-nitrophenyl-alpha-D-glucopyranoside as substrate incubated with compound for 15 to 20 min by absorbance based analysis
PANC-1 [5] = assay: (§1) Anti-diabetic activity against high glucose induced human PANC-1 cells assessed as decrease in glucose induced alpha-glucosidase expression by measuring by measuring minimum fractional index at 5 uM incubated for 23 hrs and measured after 24 hrs by flow cytometric analysis (reference value: 4361 +/- 257.83); format: functional
PANC-1 [6] = assay: as §1, with “alpha-amylase” for “alpha-glucosidase”, “2887” for “4361”, “95.87)” for “257.83)”; format: functional
Rattus norvegicus [7] = assay: Antioxidant activity in fasted STZ-induced diabetic Wistar rat model assessed as increase in high glucose induced ROS production in pancreas by measuring minimum fractional index at 10 mg/kg, po administration for 21 days; format: functional; conditions: time 21 day
Method in brief: (§2)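 Rat pancreas mashed through a 70 μm strainer in FACS buffer. Processed by centrifugation (300 × g and 800 × g, 21 °C), 42% Percoll and 5 min RBC lysis. Cells washed, stained with DCFH-DA, and ROS read on a flow cytometer.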

Rattus norvegicus [8] = assay: Antioxidant activity in fasted STZ-induced diabetic Wistar rat model assessed as decrease in high glucose induced ROS production in pancreas by measuring minimum fractional index at 10 mg/kg, po administration for 21 days in presence of pioglitazone days and measured on day 35; format: functional; conditions: time 21 day; method in brief: as §2
Rattus norvegicus [9] = organism: Rattus norvegicus; assay: (§3) Anti-diabetic activity in high glucose induced alpha-amylase expression in fasted STZ-induced diabetic Wistar rat model assessed as alpha- glucosidase level in pancreas by measuring minimum fractional index in presence of pioglitazone incubated for 23 hrs and measured after 24 hrs by flow cytometric analysis (reference value: 3063 +/- 149.2); format: functional
Rattus norvegicus [10] = organism: Rattus norvegicus; assay: as §3, with “alpha-amylase” for “alpha- glucosidase”, “2590 + 199.74)” for “3063 +/- 149.2)”; format: functional
[11] = Toxicity against STZ-induced diabetic Wistar rat model assessed as body weight loss at 10 mg/kg, po measured on day 14; format: organism-based; conditions: in vivo, 336 h, time 14 day
Method in brief: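 STZ given on day 1; oral treatment started day 14, with vehicle 0.5% CMC in controls. Six groups: normal, vehicle, STZ, STZ + two test compounds, STZ + pioglitazone. Blood glucose (tail puncture, glucometer) and body weight recorded on days 1, 4, 14 and 35. One-way ANOVA.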

[12] = Toxicity against STZ-induced diabetic Wistar rat model assessed as body weight loss in presence of pioglitazone at 10 mg/kg, po measured on day 14; format: organism-based; conditions: in vivo

SMILES | IC50 [1] [µM] | Activity (PANC-1 [2]) | Activity_index (PANC-1 [3]) | IC50 [4] [µM] | further results
O=C1/C(=C2/SC(=O)N(Cc3cccc([N+](=O)[O-])c3)C2=O)Nc2ccccc21 | 44 | Non-toxic | 3041 | 58.44 | –
CCOc1cc(/C=C2\SC(=O)N(Cc3cccc([N+](=O)[O-])c3)C2=O)ccc1OCc1ccc(Cl)cc1 | 126 | Non-toxic | 4225 | 96.15 | –
C[C@H]1O[C@H](O[C@H]2[C@H](O)[C@@H](O)[C@@H](O[C@H]3[C@H](O)[C@@H](O)C(O)O[C@@H]3CO)O[C@@H]2CO)[C@H](O)[C@@H](O)[C@@H]1N[C@H]1C=C(CO)[C@@H](O)[C@H](O)[C@H]1O (some centres undefined) [ACARBOSE] | – | – | 149 | – | Activity index (PANC-1 [5]): 170; Activity index (PANC-1 [6]): 114
O=C1/C(=C2/SC(=O)N(Cc3cccc([N+](=O)[O-])c3)C2=O)Nc2ccc(Cl)cc21 | 50.8 | Non-toxic | 3063 | 53.18 | –
CCOc1cc(/C=C2\SC(=O)N(Cc3cccc([N+](=O)[O-])c3)C2=O)ccc1OCc1ccccc1 | 55.6 | Non-toxic | 898 | 31.2 | –
CN(N=O)C(=O)N[C@@H]1[C@@H](O)[C@H](O)[C@@H](CO)O[C@@H]1O [STREPTOZOSIN] | – | – | – | – | Activity_index (Rattus norvegicus [7]): 3762; Activity_index (Rattus norvegicus [8]): 221; Activity_index (Rattus norvegicus [9]): 720; Activity_index (Rattus norvegicus [10]): 230; Activity [11]: Toxic; Activity [12]: Toxic
CCOc1cc(/C=C2\SC(=O)N(Cc3cccc([N+](=O)[O-])c3)C2=O)ccc1OCc1ccc(F)cc1 | 60.1 | Non-toxic | 2438 | 46.51 | –
CCOc1cc(/C=C2\SC(=O)N(Cc3cccc([N+](=O)[O-])c3)C2=O)ccc1OCc1cccc([N+](=O)[O-])c1 | 64.8 | Non-toxic | 4225 | 99.1 | –
CCOc1cc(/C=C2\SC(=O)N(Cc3cccc([N+](=O)[O-])c3)C2=O)ccc1OCc1ccc([N+](=O)[O-])cc1 | 93.5 | Non-toxic | 676 | 38.33 | –
CCOc1cc(/C=C2\SC(=O)N(Cc3cccc([N+](=O)[O-])c3)C2=O)ccc1OS(=O)(=O)c1ccc(C)cc1 | 48.7 | Non-toxic | 957 | 42.24 | –
CCOc1cc(/C=C2\SC(=O)N(Cc3cccc([N+](=O)[O-])c3)C2=O)ccc1OCc1ccc(C)cc1 | 54.2 | Non-toxic | 230 | 20.31 | –
O=C1/C(=C2/SC(=O)N(Cc3cccc([N+](=O)[O-])c3)C2=O)Nc2ccc(Br)cc21 | 61 | Non-toxic | 2982 | 68.76 | –

From ChEMBL document CHEMBL6074625, “Thiazolidine-2,4-dione hybrids as dual alpha-amylase and alpha-glucosidase inhibitors: design, synthesis, in vitro and in vivo anti-diabetic evaluation” (RSC Med Chem, 2024)
